In ChEMBL document CHEMBL5335820, “Novel quinolinepiperazinyl-aryltetrazoles targeting the blood stage of Plasmodium falciparum” (RSC Med Chem, 2024):

Experiments:
[1] = Selectivity index, ratio of CC50 for human Huh-7 cells to IC50 for antiplasmodial activity against chloroquine resistant Plasmodium falciparum INDO infected in human erythrocytes; format: toxicity, cell-based; conditions: read-out: Ratio CC50/IC50
How it was run: (§1)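 Selectivity index = CC50 / PfINDO IC50. CC50 came from MTT assays: 10^4 HEK293 or HUH7 cells per well, seeded overnight and exposed to 0–100 μM for 24 h, then MTT for 4 h at 37 °C with formazan dissolved in DMSO and read at A570. Controls were 0.8% DMSO (full growth) and 10% DMSO (zero growth).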

[2] = tested on: Plasmodium falciparum; assay: Antiplasmodial activity against chloroquine resistant Plasmodium falciparum INDO infected in human erythrocytes assessed as inhibition of parasite growth at 100 uM incubated for 72 hrs by SYBR green I staining based fluorescence plate reader analysis relative to control; format: functional; conditions: Erythrocyte
How it was run: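 Single-concentration screen at 100 μM against PfINDO, triplicate wells, 72 h. Final DMSO was 0.4%. Growth was read by SYBR Green I lysis (excitation 485, emission 530 nm) and expressed relative to untreated culture, taken as 100% growth.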

[3] = tested on: Plasmodium falciparum; assay: Antiplasmodial activity against chloroquine sensitive Plasmodium falciparum 3D7 infected in human erythrocytes assessed as inhibition of parasite growth at 100 uM incubated for 72 hrs by SYBR green I staining based fluorescence plate reader analysis relative to control; format: functional; conditions: 3D7, Erythrocyte
How it was run: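 Pf3D7 grown in O+ human erythrocytes at 4% haematocrit, Albumax (0.05%)-RPMI, 37 °C, 5% O2/5% CO2/90% N2, sorbitol-synchronised at ring stage. Single-point screen at 100 μM, final DMSO 0.4%, triplicate wells, 72 h. Read-out by SYBR Green I lysis buffer (Tris pH 7.5, EDTA, saponin, Triton X-100), 1 h dark at 37 °C, ex 485/em 530 nm. Growth expressed relative to untreated culture.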

[4] = Cytotoxicity against human HEK293 cells assessed as reduction in cell viability incubated for 24 hrs by MTT assay; format: toxicity, cell-based
[5] = tested on: Plasmodium falciparum; assay: Antiplasmodial activity against chloroquine resistant Plasmodium falciparum INDO infected in human erythrocytes assessed as inhibition of parasite growth incubated for 72 hrs by SYBR green I staining based fluorescence plate reader analysis; format: functional, organism-based; conditions: Erythrocyte
How it was run: (§2)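 Pf3D7 or PfINDO was cultured in O+ human erythrocytes at 37 °C under 5% O2/5% CO2/90% N2 and ring-synchronised with 5% sorbitol. Cultures were exposed to 0–100 μM in triplicate for 72 h, with final DMSO 0.4%. After SYBR Green I lysis buffer (1 h, dark, 37 °C), fluorescence was read at 485/530 nm. Chloroquine-well counts were subtracted as background, and IC50 was obtained by non-linear regression.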

[6] = Resistance index, ratio of IC50 of chloroquine resistant Plasmodium falciparum INDO to chloroquine sensitive Plasmodium falciparum 3D7; format: functional
How it was run: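 Resistance index = IC50 against PfINDO / IC50 against Pf3D7. Both IC50s came from 72 h SYBR Green I assays.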

[7] = tested on: Plasmodium falciparum; assay: Antiplasmodial activity against chloroquine sensitive Plasmodium falciparum 3D7 infected in human erythrocytes assessed as inhibition of parasite growth incubated for 72 hrs by SYBR green I staining based fluorescence plate reader analysis; format: functional, organism-based; conditions: 3D7, Erythrocyte; how it was run: as §2
[8] = Selectivity index, ratio of CC50 for human HEK293 cells to IC50 of chloroquine resistant Plasmodium falciparum INDO infected in human erythrocytes; format: toxicity, cell-based; conditions: read-out: Ratio CC50/IC50; how it was run: as §1
[9] = Cytotoxicity against human Huh-7 cells assessed as reduction in cell viability incubated for 24 hrs by MTT assay; format: toxicity, cell-based
[10] = tested on: Plasmodium berghei; assay: Antimalarial activity against Plasmodium berghei ANKA infected in mouse model of malaria assessed as reduction in parasite infection by measuring median survival at 100 mg/kg, po; format: functional
[11] = tested on: Plasmodium falciparum; assay: Antimalarial activity against chloroquine resistant trophozoites-stage Plasmodium falciparum INDO infected in human erythrocytes assessed as inhibition of parasite growth incubated for 12 hrs; format: functional, organism-based; conditions: Erythrocyte
How it was run: (§3)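 PfINDO cultures were staged at 0–6 h (rings), 18–22 h (trophozoites), 30–34 h (early schizonts) and 40–44 h (late schizonts) post-invasion. Each was exposed to varying concentrations for 12 h, washed free of compound by centrifugation, and grown 48 h in drug-free medium. IC50 came from growth curves, with untreated culture as 100% and chloroquine-treated culture as 0% growth.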

[12] = tested on: Plasmodium falciparum; assay: Antimalarial activity against chloroquine resistant early schizont Plasmodium falciparum INDO infected in human erythrocytes assessed as inhibition of parasite growth incubated for 12 hrs; format: functional, organism-based; conditions: Erythrocyte; how it was run: as §3
[13] = tested on: Plasmodium falciparum; assay: Antiplasmodial activity against chloroquine resistant ring-stage Plasmodium falciparum INDO infected in human erythrocytes assessed as inhibition of parasite growth incubated for 12 hrs; format: functional, organism-based; conditions: Erythrocyte; how it was run: as §3
[14] = tested on: Plasmodium falciparum; assay: Antimalarial activity against chloroquine resistant late schizont Plasmodium falciparum INDO infected in human erythrocytes assessed as inhibition of parasite growth incubated for 12 hrs; format: functional, organism-based; conditions: Erythrocyte; how it was run: as §3

Row | Compound | selectivity ratio [1] | inhibition at 100 µM [2] [%] | inhibition at 100 µM [3] [%] | CC50 at 24 h [4] [µM] | IC50 [5] [µM] | Ratio IC50 [6] | IC50 [7] [µM] | selectivity ratio [8] | CC50 at 24 h [9] [µM] | Survival [10] [days] | IC50 [11] [µM] | IC50 [12] [µM] | IC50 [13] [µM] | IC50 [14] [µM]
1 | Cc1ccc(-c2nnn(CCCN3CCN(c4ccnc5cc(Cl)ccc45)CC3)n2)cc1 | 48.8 | > 50 | > 50 | > 400 | 6.35 | 0.79 | 8 | 63 | 310 | – | – | – | – | –
2 | O=C(Cn1nnc(-c2cccc(F)c2)n1)N1CCN(c2ccnc3cc(Cl)ccc23)CC1 | > 47.3 | > 50 | > 50 | > 400 | 8.46 | 1.04 | 8.14 | 47.3 | > 400 | – | – | – | – | –
3 | O=[N+]([O-])c1cccc(-c2nnn(CCCN3CCN(c4ccnc5cc(Cl)ccc45)CC3)n2)c1 | 4.45 | > 50 | > 50 | > 400 | 16.2 | 1.76 | 9.17 | 24.7 | 72 | – | – | – | – | –
4 | COc1cccc(-c2nnn(CCCN3CCN(c4ccnc5cc(Cl)ccc45)CC3)n2)c1 | > 52.2 | > 50 | > 50 | 342 | 7.66 | 0.77 | 9.9 | 44.6 | > 400 | – | – | – | – | –
5 | O=C(Cn1nnc(-c2ccc(F)cc2)n1)N1CCN(c2ccnc3cc(Cl)ccc23)CC1 | 1.95 | > 50 | > 50 | > 400 | 12.4 | 0.8 | 15.6 | 32.2 | 24.2 | – | – | – | – | –
6 | CCN(CC)CCCC(C)Nc1ccnc2cc(Cl)ccc12 (configuration not stated) [CHLOROQUINE] | – | – | – | – | – | – | – | – | – | 28 | – | – | – | –
7 | Fc1ccc(-c2nnn(CCCN3CCN(c4ccnc5cc(Cl)ccc45)CC3)n2)cc1 | > 99 | > 50 | > 50 | > 400 | 4.04 | 1.96 | 2.07 | 99 | > 400 | – | 2.8 | 1.68 | 1.72 | 1.85
8 | CC(C)c1ccc(-c2nnn(CC(=O)N3CCN(c4ccnc5cc(Cl)ccc45)CC3)n2)cc1 | > 60.1 | > 50 | > 50 | > 400 | 6.66 | 0.42 | 15.9 | 60.1 | > 400 | – | 24.9 | 21.5 | 18.5 | 26.7
9 | O=C(Cn1nnc(-c2ccc(Cl)cc2)n1)N1CCN(c2ccnc3cc(Cl)ccc23)CC1 | > 28.7 | > 50 | > 50 | > 400 | 14 | 0.43 | 32.1 | 28.7 | > 400 | – | – | – | – | –
10 | O=C(Cn1nnc(-c2cccc(Br)c2)n1)N1CCN(c2ccnc3cc(Cl)ccc23)CC1 | > 44.5 | > 50 | > 50 | > 400 | 8.99 | 0.86 | 10.5 | 44.5 | > 400 | – | – | – | – | –
11 | Clc1ccc(-c2nnn(CCCN3CCN(c4ccnc5cc(Cl)ccc45)CC3)n2)cc1 | > 139 | > 50 | > 50 | > 400 | 2.87 | 2.58 | 1.11 | 139 | > 400 | – | 12.2 | 3.93 | 4.07 | 7.64
12 | COc1ccc(-c2nnn(CCCN3CCN(c4ccnc5cc(Cl)ccc45)CC3)n2)cc1OC | 21.7 | > 50 | > 50 | > 400 | 5.97 | 1.23 | 4.84 | 67 | 129 | – | – | – | – | –
13 | Clc1ccc2c(N3CCN(CCCn4nnc(-c5cccc(Br)c5)n4)CC3)ccnc2c1 | > 56.8 | > 50 | > 50 | > 400 | 7.05 | 1.83 | 3.84 | 56.8 | > 400 | – | 7.31 | 8.24 | 8.67 | 4.62
14 | O=C(Cn1nnc(-c2ccc([N+](=O)[O-])cc2)n1)N1CCN(c2ccnc3cc(Cl)ccc23)CC1 | > 179 | > 50 | > 50 | > 400 | 2.24 | 1.36 | 1.65 | 179 | > 400 | – | 4.72 | 5.46 | 10.3 | 6.29
15 | Fc1cccc(-c2nnn(CCCN3CCN(c4ccnc5cc(Cl)ccc45)CC3)n2)c1 | > 28.1 | > 50 | > 50 | > 400 | 14.2 | 0.62 | 22.9 | 28.1 | > 400 | – | – | – | – | –
16 | Clc1cccc(-c2nnn(CCCN3CCN(c4ccnc5cc(Cl)ccc45)CC3)n2)c1 | > 20.1 | > 50 | > 50 | > 400 | 19.9 | 1.87 | 10.7 | 20.1 | > 400 | – | – | – | – | –
17 | O=C(Cn1nnc(-c2ccc(Br)cc2)n1)N1CCN(c2ccnc3cc(Cl)ccc23)CC1 | > 35.6 | > 50 | > 50 | > 400 | 11.2 | 0.64 | 17.5 | 35.6 | > 400 | – | – | – | – | –
18 | CC(C)c1ccc(-c2nnn(CCCN3CCN(c4ccnc5cc(Cl)ccc45)CC3)n2)cc1 | > 47.8 | > 50 | > 50 | > 400 | 8.37 | 2.69 | 3.12 | 47.8 | > 400 | – | – | – | – | –
19 | O=C(Cn1nnc(-c2cccc(Cl)c2)n1)N1CCN(c2ccnc3cc(Cl)ccc23)CC1 | > 67.7 | > 50 | > 50 | > 400 | 5.91 | 0.47 | 12.6 | 67.7 | > 400 | – | 5.39 | 15.9 | 19.6 | 24.8
